Data taken from PMC3285107 (ACS medicinal chemistry letters, 2012).
Entries after “also recorded” stand apart in the source; their conditions may differ.

Legend:
RGS4 = test: FCPIA: inhibition of Gαo binding to RGS4; settings: for activity at RGS4: result in words
Procedure, shortened: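 Primary FCPIA screen for inhibition of Gαo binding to RGS4, run in parallel against RGS8, its closest sequence relative, to assess selectivity. IC50 values are averages of two independent experiments. Calculated ΔpIC50 mean error: 0.2 for RGS4, 0.14 for RGS8.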

[1] = system: M3 muscarinic receptors in HEK293T cells; test: Carbachol-stimulated Ca2+ transient; format: cell-based; settings: compound 10 μM, carbachol 10 nM, HEK cells with human M3 receptor
Procedure, shortened: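 HEK-293 cells stably expressing human M3 muscarinic receptor, plated overnight, then loaded with Fluo4-NW for 30 min at 37 °C. Test compound added at 10 μM (1% DMSO). After […] minutes, baseline fluorescence read on a plate reader. Carbachol (10 nM final) injected, and the rise in intracellular Ca2+ expressed as percentage of baseline Ca2+ level.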

cysteine protease papain = settings: result in words; cited from earlier work
Aqueous solubility = format: physicochemical; settings: result in words

Sequence of RGS4 (P49798 whole entry): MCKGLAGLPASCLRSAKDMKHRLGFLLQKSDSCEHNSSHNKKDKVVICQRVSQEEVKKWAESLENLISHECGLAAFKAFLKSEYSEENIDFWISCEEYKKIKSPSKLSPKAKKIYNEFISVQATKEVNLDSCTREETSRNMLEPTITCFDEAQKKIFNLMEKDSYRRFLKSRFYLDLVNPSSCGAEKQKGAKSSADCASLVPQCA

## Cc1ccc(C2=CC(=O)N(Cc3ccccc3)C2=O)cc1 [compound 15]
RGS4
  activity at RGS4: neither 14 or 15 displayed activity

## Cc1ccc(Cn2c(=O)sn(-c3ccc(C)cc3)c2=O)cc1 [compound 4]
RGS4
  selectivity for RGS4 versus RGS8: > 1000 fold

## Cc1ccc(-n2sc(=O)n(Cc3ccc(F)cc3)c2=O)cc1 [1a]
[1]
  effect on carbachol-induced Ca2+ transient: nearly completely abolished
Cysteine protease papain
  inhibition of papain: failing to inhibit

## Cc1ccc(Cn2sc(=O)n(Cc3ccccc3)c2=O)cc1 [2i]
RGS4
  selectivity for RGS4 versus RGS8: near three orders of magnitude

## CCCCn1c(=O)sn(CC)c1=O [11b]
[1]
  effect on carbachol-induced Ca2+ transient: no effect; also recorded: no calcium transient
Aqueous solubility
  aqueous solubility: high solubility; also recorded: excellent aqueous solubility

## Cc1ccc(-n2sc(=O)n(Cc3cccc(Cl)c3)c2=O)cc1 [compound 5]
RGS4
  selectivity for RGS4 versus RGS8: > 1000 fold

## CCn1sc(=O)n(CCOC)c1=O [compound 13]
[1]
  effect on carbachol-induced Ca2+ transient: no effect
RGS4
  selectivity for RGS4 versus RGS8: > 600 fold
Aqueous solubility
  aqueous solubility: further improved solubility

## Cc1ccc(-n2sc(=O)n(Cc3ccc(Cl)cc3)c2=O)cc1 [compound 3]
RGS4
  selectivity for RGS4 versus RGS8: > 1000 fold

## COc1ccc(Cn2c(=O)sn(-c3ccc(C)cc3)c2=O)cc1 [compound 7]
RGS4
  selectivity for RGS4 versus RGS8: > 1000 fold

## Cc1ccc(CN2C(=O)CN(c3ccc(C)cc3)C2=O)cc1 [compound 14]
RGS4
  activity at RGS4: neither 14 or 15 displayed activity

## Cc1ccc(Cn2sc(=O)n(Cc3ccc(F)cc3)c2=O)cc1 [1i]
RGS4
  selectivity for RGS4 versus RGS8: near three orders of magnitude
